The results in this text go back to ChEMBL document CHEMBL1944571, “A bright approach to the immunoproteasome: development of LMP2/β1i-specific imaging probes” (Bioorg Med Chem, 2012).

Calls of active or inactive are those of the source. No cut-off for these calls is given here.

Test [1] concerns the target T1, Proteasome subunit beta type-9 (Homo sapiens) (UniProt P28065).
T1 sequence (whole entry): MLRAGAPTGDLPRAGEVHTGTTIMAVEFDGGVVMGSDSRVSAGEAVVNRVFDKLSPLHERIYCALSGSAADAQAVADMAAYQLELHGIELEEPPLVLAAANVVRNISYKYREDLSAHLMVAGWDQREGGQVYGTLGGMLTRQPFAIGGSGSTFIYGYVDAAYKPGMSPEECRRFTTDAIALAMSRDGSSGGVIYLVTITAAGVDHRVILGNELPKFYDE
The experiment in a line: Binding affinity to LMP2/beta1i in human PC3 cells after 4 hrs using typhoon imaging by gel fluorescence assay. In kind it is cell-based. The settings on record: PC-3. The procedure, abridged:
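PC-3 cells were treated with probe or DMSO vehicle for 4 h, with an epoxomicin control. Cells were washed in HBSS and lysed on ice for 1 h in NP-40/Triton X-100 buffer with protease inhibitors. Equal protein was run on 12% SDS-PAGE after denaturing at 100°C, and gels were scanned for fluorescence (λex 635 nm, λem 665 nm).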

Test [2] deals with T1, Proteasome subunit beta type-9 (Homo sapiens). Briefly: Binding affinity to LMP2/beta1i in human PC3 cells at 30 uM after 4 hrs by gel-fluorescence assay in presence of UK101-Lys-Cbz treated 1.5 hrs before compound treatment. In kind it is cell-based. Conditions: PC-3. The procedure, abridged:
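PC-3 cells were pretreated for 1.5 h with DMSO or 20 μM competitor, then incubated with 30 μM fluorescent probe for a further 4 h. Lysates were resolved by SDS-PAGE, and gels were imaged for in-gel fluorescence (λex 635 nm, λem 665 nm).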

The target is the same in test [3]. The experiment in a line: Binding affinity to LMP2/beta1i in human PC3 cells at 30 uM after 4 hrs by gel-fluorescence assay in presence of UK101 treated 1.5 hrs before compound treatment. In kind it is cell-based. The settings on record: PC-3. The procedure, abridged: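 PC-3 cells were pretreated for 1.5 h with DMSO or 1 μM competitor, then given 30 μM fluorescent probe for a further 4 h. Cells were washed, lysed, resolved by SDS-PAGE, and gels were imaged for in-gel fluorescence (λex 635 nm, λem 665 nm).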

Test [4] has the same target. Briefly: Effect on LMP2/beta1i cellular distribution in human PC3 cells after 4 hrs by fluorescence microscopy analysis in presence of UK101 treated 1.5 hrs before compound treatment. In kind it is cell-based. Conditions: PC-3. In short, it runs like this: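 PC-3 cells were grown on coverslips for 24–48 h, pretreated for 1.5 h with DMSO or 5 μM competitor, then given 15 μM probe for 4 h. Cells were washed, fixed in 4% paraformaldehyde, permeabilized with 0.2% Triton, and blocked. Where indicated, cells were stained with anti-LMP2 antibody, mounted with DAPI, and imaged by fluorescence microscopy, with intensity normalized to control.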

Test [5] has the same target. Briefly: Binding affinity to LMP2/beta1i in human PC3 cells at 30 uM after 4 hrs by fluorescence microscopy analysis in presence of UK101-Lys-Cbz treated 1.5 hrs before compound treatment. In kind it is cell-based. Conditions: PC-3.
The target is the same in test [6]. Briefly: Binding affinity to LMP2/beta1i in human PC3 cells at 15 uM after 4 hrs by fluorescence microscopy analysis in presence of UK101 treated 1.5 hrs before compound treatment. Conditions: PC-3.
Test [7] addresses T2, Proteasome subunit beta type-9 (Mus musculus) (UniProt P28076).
T2 sequence (whole entry): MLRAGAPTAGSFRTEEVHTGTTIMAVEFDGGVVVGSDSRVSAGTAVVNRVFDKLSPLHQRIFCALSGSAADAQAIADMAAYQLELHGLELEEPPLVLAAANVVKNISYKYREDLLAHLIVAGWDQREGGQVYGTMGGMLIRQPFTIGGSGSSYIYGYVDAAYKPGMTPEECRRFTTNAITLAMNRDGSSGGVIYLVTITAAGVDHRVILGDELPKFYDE
Briefly: Binding affinity to LMP2/beta1i in mouse EL4 cells at 1 uM after 1.5 hrs by Western blotting. In kind it is cell-based. The procedure, abridged: (§1)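 EL4 or PC-3 cells were exposed for 1.5 h to compound, DMSO vehicle, or 1 μM epoxomicin as positive control. Cells were washed in HBSS, lysed on ice for 1 h in non-denaturing NP-40/Triton buffer, and equal protein was resolved on 12% SDS-PAGE and blotted to PVDF. Blots were probed with subunit-specific antibodies and read by ECL. An upward band shift versus DMSO was scored as covalent modification.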
For orientation: Immunoblotting shows a protein as a band on a membrane.

The target of test [8] is T2, Proteasome subunit beta type-9 (Mus musculus). Briefly: Binding affinity to LMP2/beta1i in mouse EL4 cells at 5 uM after 1.5 hrs by Western blotting. In kind it is cell-based. The procedure, abridged:
as §1

The target is the same in test [9]. Briefly: Binding affinity to LMP2/beta1i in mouse EL4 cells at 10 uM after 1.5 hrs by Western blotting. In kind it is cell-based. The procedure, abridged:
as §1

Test [10] addresses T3, Proteasome subunit beta type-8 (Mus musculus) (UniProt P28063).
T3 sequence (whole entry): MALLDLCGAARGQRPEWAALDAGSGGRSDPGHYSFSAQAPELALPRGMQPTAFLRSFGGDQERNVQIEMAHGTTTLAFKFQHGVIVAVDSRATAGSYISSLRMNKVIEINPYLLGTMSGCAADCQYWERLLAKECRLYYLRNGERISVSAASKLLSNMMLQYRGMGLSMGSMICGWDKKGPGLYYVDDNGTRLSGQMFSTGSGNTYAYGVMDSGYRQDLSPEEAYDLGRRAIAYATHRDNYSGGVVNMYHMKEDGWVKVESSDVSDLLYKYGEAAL
The experiment in a line: Binding affinity to LMP7/beta5i in mouse EL4 cells at 10 uM after 1.5 hrs by Western blotting. In kind it is cell-based. The procedure, abridged: as §1

The target of test [11] is T4, Proteasome subunit beta type-6 (Mus musculus) (UniProt Q60692).
T4 sequence (whole entry): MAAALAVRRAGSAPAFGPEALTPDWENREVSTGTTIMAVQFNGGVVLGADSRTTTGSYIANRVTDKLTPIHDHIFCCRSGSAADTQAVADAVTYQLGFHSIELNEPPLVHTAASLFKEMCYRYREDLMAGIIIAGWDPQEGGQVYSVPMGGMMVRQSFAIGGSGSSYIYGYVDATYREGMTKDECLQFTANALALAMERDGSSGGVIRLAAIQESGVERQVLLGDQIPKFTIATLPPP
Briefly: Binding affinity to LMPY/beta1 in mouse EL4 cells at 10 uM after 1.5 hrs by Western blotting. In kind it is cell-based. The procedure, abridged: as §1

For test [12], the target named is T5, Proteasome subunit beta type-5 (Mus musculus) (UniProt O55234).
T5 sequence (whole entry): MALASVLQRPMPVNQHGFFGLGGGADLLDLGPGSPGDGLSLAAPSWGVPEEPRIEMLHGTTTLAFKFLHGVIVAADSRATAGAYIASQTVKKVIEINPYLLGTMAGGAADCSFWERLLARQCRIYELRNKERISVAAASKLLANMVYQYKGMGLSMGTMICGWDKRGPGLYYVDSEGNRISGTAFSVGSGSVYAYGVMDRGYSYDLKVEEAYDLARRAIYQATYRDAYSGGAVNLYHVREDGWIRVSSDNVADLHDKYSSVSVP
Briefly: Binding affinity to LMPX/[…] in mouse EL4 cells at 10 uM after 1.5 hrs by Western blotting. In kind it is cell-based. In short, it runs like this: as §1

In test [13] the target is T1, Proteasome subunit beta type-9 (Homo sapiens). Briefly: Binding affinity to LMP2/beta1i in human PC3 cells at 10 to 80 uM after 1.5 hrs by Western blotting. Conditions: PC-3. In kind it is cell-based. The procedure, abridged:
as §1

Test [14] deals with T6, Proteasome Macropain subunit MB1 (Homo sapiens) (UniProt P28074).
T6 sequence (whole entry): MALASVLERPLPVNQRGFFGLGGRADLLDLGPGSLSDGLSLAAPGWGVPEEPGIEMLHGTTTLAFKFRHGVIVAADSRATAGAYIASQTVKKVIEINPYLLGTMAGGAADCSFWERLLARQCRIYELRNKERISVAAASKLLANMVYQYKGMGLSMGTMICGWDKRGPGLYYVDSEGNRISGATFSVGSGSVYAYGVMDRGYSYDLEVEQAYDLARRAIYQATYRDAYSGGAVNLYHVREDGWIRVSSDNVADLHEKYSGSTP
Briefly: Binding affinity to LMPX/[…] in human PC3 cells at 10 to 20 uM after 1.5 hrs by Western blotting. In kind it is cell-based. Conditions: PC-3. In short, it runs like this:
as §1

Test [15] concerns the target T7, Proteasome subunit beta type-6 (Homo sapiens) (UniProt P28072).
T7 sequence (whole entry): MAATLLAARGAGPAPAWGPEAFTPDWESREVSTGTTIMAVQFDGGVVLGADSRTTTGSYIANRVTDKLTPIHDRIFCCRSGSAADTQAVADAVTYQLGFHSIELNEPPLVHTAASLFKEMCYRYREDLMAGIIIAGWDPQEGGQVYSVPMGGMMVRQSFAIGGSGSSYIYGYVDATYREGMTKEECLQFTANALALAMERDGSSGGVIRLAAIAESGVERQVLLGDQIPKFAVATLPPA
The experiment in a line: Binding affinity to LMPY/beta1 in human PC3 cells at 10 to 20 uM after 1.5 hrs by Western blotting. In kind it is cell-based. Conditions: PC-3. In short, it runs like this: as §1

Test [16] addresses T8, Proteasome subunit beta type-8 (Homo sapiens) (UniProt P28062).
T8 sequence (whole entry): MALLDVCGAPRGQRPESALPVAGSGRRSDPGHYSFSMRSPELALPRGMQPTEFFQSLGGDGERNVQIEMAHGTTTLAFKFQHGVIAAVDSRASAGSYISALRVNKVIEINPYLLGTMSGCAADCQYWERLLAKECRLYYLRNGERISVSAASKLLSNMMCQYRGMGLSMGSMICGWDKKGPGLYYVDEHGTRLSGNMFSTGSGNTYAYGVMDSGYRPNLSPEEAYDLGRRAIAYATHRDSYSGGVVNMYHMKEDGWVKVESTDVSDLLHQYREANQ
The experiment in a line: Binding affinity to LMP7/beta5i in human PC3 cells at 10 to 20 uM after 1.5 hrs by Western blotting. In kind it is cell-based. Conditions: PC-3. The procedure, abridged: as §1

In the case of `CCCCCCC(=O)N[C@@H](CCCCNC(=O)CCCCCNC(=O)COc1ccc(/C=C/c2ccc3n2[B-](F)(F)[N+]2=C(c4ccc[nH]4)C=CC2=C3)cc1)C(=O)N[C@@H](CC(C)C)C(=O)[C@@]1(CO[Si](C)(C)C(C)(C)C)CO1`, the result in test [1] was Active. Besides, the outcome in test [2], in [3], in test [4], in [5] and in test [6] was inactive.
Regarding `CCCCCCC(=O)N[C@@H](CCCCNC(=O)OCc1ccccc1)C(=O)N[C@@H](CC(C)C)C(=O)[C@@]1(CO[Si](C)(C)C(C)(C)C)CO1`, the outcome in [7], in [10], in test [11], in test [12], in test [14] and in test [15] was inactive. For the same compound, the result in [16] was inactive. In addition, the outcome in test [8], in test [9] and in [13] was Active.
